# TRPC6 inh – inhibitors of mouse TRPC6 channel | HEK293-TRPC6, membrane potential dye, ACh-evoked depolarization; hits give low values | B-score at 10 µM | 310,000 tested, 1.1% active;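 active = B-score under library mean minus 3 SD, initial fluorescence not abnormally high, positive integrated signal ratio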;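 note: B-score derived from integrated fluorescence ratio over the kinetic read; more negative B-score means stronger inhibition of depolarization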
# Target sequence (Q61143 whole entry, looked up): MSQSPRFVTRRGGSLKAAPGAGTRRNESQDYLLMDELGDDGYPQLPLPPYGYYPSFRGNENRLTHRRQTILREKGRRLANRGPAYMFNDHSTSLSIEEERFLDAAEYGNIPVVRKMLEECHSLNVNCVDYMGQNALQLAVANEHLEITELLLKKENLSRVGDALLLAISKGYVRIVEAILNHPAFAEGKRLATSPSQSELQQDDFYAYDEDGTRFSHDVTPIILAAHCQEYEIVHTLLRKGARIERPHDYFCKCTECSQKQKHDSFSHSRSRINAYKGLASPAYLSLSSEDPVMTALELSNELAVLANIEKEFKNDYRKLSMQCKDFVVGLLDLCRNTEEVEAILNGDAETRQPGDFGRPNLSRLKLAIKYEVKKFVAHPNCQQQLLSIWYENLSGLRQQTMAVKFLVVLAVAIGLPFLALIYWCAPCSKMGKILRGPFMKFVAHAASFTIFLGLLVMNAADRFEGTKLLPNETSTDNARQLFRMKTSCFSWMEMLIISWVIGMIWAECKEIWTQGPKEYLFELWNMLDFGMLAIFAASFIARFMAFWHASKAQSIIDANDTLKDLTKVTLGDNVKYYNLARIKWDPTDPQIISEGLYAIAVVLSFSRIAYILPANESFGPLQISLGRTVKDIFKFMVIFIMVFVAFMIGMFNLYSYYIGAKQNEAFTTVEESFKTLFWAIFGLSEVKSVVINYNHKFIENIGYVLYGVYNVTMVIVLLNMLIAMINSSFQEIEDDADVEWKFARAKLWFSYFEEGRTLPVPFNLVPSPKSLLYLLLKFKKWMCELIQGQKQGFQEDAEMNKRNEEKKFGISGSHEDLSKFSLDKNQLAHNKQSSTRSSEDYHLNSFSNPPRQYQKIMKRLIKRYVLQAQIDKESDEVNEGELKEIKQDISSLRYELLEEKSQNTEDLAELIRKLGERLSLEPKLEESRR
# TRPC6 activator – mouse TRPC6 channel activation. B-score at 10 µM. 310,000 tested, 0.13% active. Q61143. HEK293-TRPC6 membrane potential dye fluorescence; hits give high values;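 active = B-score of the integrated fluorescence ratio above library mean plus 3 SD, and starting fluorescence ratio within library mean plus 5 SD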;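 note: higher score means more depolarization so channel activation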
# TRPC4 potent – TRPC4 (mouse) allosteric potentiation; Q9QUQ5; HEK293 TRPC4beta/mu-opioid, DAMGO EC20, Fluo-4 Ca2+ flux; hits give high values; B-score at 10 µM; 310,000 tested, 0.42% active;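 active = B-score of calcium response area above 5 SD of library B-scores, with initial fluorescence ratio within 5 SD of library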;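 note: B-score of integrated fluorescence ratio over time as area under calcium response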
# TRPC4 agonist – TRPC4 (mouse) channel activation | HEK293 TRPC4beta/mu-opioid, Fluo4 calcium fluorescence; hits give high values | B-score at 10 µM | 310,000 tested, 0.49% active;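 active = B-score above 5 SD of library B-scores, and initial fluorescence ratio not above library mean plus 5 SD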;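 note: positive B-score marks a calcium rise read as TRPC4 activation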
#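 Assay system – TRPC4beta and mu-opioid receptor HEK293 stable cells · Measured by – Fluo4 fluorescence, kinetic · Schedule – dye loading 45 min room temperature, 110 s kinetic read · Read-out – B-scored integrated calcium fluorescence ratio · Controls – buffer and maximal DAMGO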
# TRPC4 block – inhibitors of mouse TRPC4 channel. Q9QUQ5. HEK293 TRPC4beta/mu-opioid, DAMGO-evoked Fluo4 calcium flux; hits give low values. B-score at 10 µM. 300,000 tested, 0.39% active;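 active = B-score over 3 SD under the library average, no early fluorescence shift, positive overall ratio signal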
#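 Material: HEK293 cells with stable TRPC4beta plus mu-opioid receptor expression / Probe or stimulus: DAMGO in two steps, submaximal then maximal / Compound: single concentration per test compound / Technique: kinetic Fluo4 fluorescence imaging of calcium influx / Read-out: per-well B score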
# TRPC4 spec 2 – mouse TRPC4 off-target activity of TRPC6 inhibitors, second screen; shares compounds with TRPC6 inh; HEK293 TRPC4/MOR, membrane potential dye fluorescence; channel activated by saturating DAMGO dose; inhibition, % at 10 µM; 920 tested, 42% active; AID 2776;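 active = compounds whose fluorescence signal differed from control wells by over 3 SD, either direction, in both duplicate plates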
# TRPC4 spec – selectivity of TRPC6 inhibitors: effect on mouse TRPC4 | AID 2777 | shares compounds with TRPC6 inh | HEK293 TRPC4/mu-opioid, membrane potential fluorescence | activity change, negative = inhibition, % at 10 µM | 920 tested, 61% active;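 active = rise or fall in signal beyond 3 SD of buffer-only wells in both replicate plates, either sign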;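 note: integrated kinetic ratio of fluorescence range over baseline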
# HEK293 MPD ctr 2-1 – parental HEK293 nonspecific activity of TRPC6 inhibitors, second screen | shares compounds with TRPC6 inh | parental HEK293 membrane potential dye fluorescence; maximal acetylcholine challenge after compound addition | signal change vs control, % at 10 µM | 920 tested, 31% active | AID 2779;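 active = membrane potential signal moving either way by over 3 SD of the maximum-effect control, in both duplicate plates, meaning non-specific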
# HEK293 MPD ctr-1 – checks TRPC6 inhibitor effects in parental HEK293 cells. AID 2780. shares compounds with TRPC6 inh. parental HEK293 membrane potential dye fluorescence. 920 tested, 60% active. membrane potential signal change, % at 10 µM;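 active = membrane potential signal shifting up or down by more than 3 SD of buffer-only wells, on both duplicate plates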
# HEK293 MPD ctr-2 – checks TRPC6 modulator effects in parental HEK293 cells; shares compounds with TRPC6 inh; membrane potential dye fluorescence; membrane potential signal change, % at 10 µM; 2,400 tested, 51% active; AID 488924;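 active = membrane potential signal moves up or down beyond 5 SD from buffer-only wells, on both duplicate plates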
# HEK293 MPD ctr 2-2 – second check of TRPC6 modulator effects in parental HEK293 cells; shares compounds with TRPC6 inh; membrane potential dye fluorescence; after compound, maximal acetylcholine stimulation; inhibition, % at 10 µM; 2,400 tested, 14% active;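 active = membrane potential signal drops by more than 5 SD from the mean control signal, in both duplicate plates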;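 note: plate controls were acetylcholine ECmax control wells for no effect and buffer only wells for full effect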
# TRPC4/MOR mod – tests whether TRPC6 modulators also affect mouse TRPC4; HEK293 TRPC4/mu-opioid, membrane potential fluorescence; shares compounds with TRPC6 inh; percent change from control (negative = decrease, positive = increase), % at 10 µM; 2,400 tested, 69% active; AID 488927;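 active = membrane potential signal moved up or down beyond 5 SD of buffer control wells, in both duplicate plates, actives on both sides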;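 note: plate controls were assay buffer wells for no effect and DAMGO maximal-effect wells for full effect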
# TRPC4/MOR inh 2 – mouse TRPC4 off-target activity of TRPC6 modulators, second screen. inhibition, % at 10 µM. shares compounds with TRPC6 inh. 2,400 tested, 55% active. HEK293 TRPC4/mu-opioid, membrane potential dye fluorescence; stimulated with maximal-effect DAMGO;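 active = drop in membrane potential signal beyond 5 SD of the control wells in both duplicate plates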;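 note: TRPC4 counter screen for TRPC6 hits run under conditions tuned for TRPC6 not TRPC4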
# TRPC6 inh conf – mouse TRPC6 inhibitor confirmation; AID 488960; shares compounds with TRPC6 inh; HEK293-TRPC6, membrane potential dye, ACh-evoked depolarization; inhibition, % at 10 µM; 3,300 tested, 43% active;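 active = fluorescence ratio falls more than 5 SD below the full-stimulation control mean, in both duplicate runs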;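 note: integrated fluorescence ratio of peak minus minimum over baseline after agonist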
# TRPC6 act conf – confirmation of mouse TRPC6 activators; shares compounds with TRPC6 inh; activation, % at 10 µM; AID 488961; HEK293-TRPC6 membrane potential dye fluorescence, FDSS; 2,800 tested, 11% active;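 active = ratio signal rise beyond 5 SD above unstimulated control wells' mean, seen in both duplicate runs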;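 note: plate controls were buffer EC0 wells for no effect and acetylcholine ECmax response for full effect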
# An asterisk follows results filed as active; i = inactive; nt = no result shown. The list is not random: actives were taken first. Their share in the collection is about 2.3%.
SMILES,TRPC6 inh,TRPC6 activator,TRPC4 potent,TRPC4 agonist,TRPC4 block,HEK293 MPD ctr-2,HEK293 MPD ctr 2-2,TRPC4/MOR mod,TRPC4/MOR inh 2,TRPC6 inh conf,TRPC6 act conf,others
COc1cc(/C=C(/C#N)C(=O)NC(C)c2ccccc2)cc(OC)c1O (configuration not stated),-5.3*,i,i,i,i,415%*,i,48%*,29%*,51%*,nt,
Cc1nnc2sc(-c3cccc(NC(=O)c4cccnc4)c3)nn12,-6.5*,i,i,i,i,-148%*,i,-28%*,i,i,i,
Cc1ccc(NC(=O)CN(C)C(=O)Cn2ccsc2=N)cc1,i,i,i,i,i,nt,nt,nt,nt,nt,nt,
O=C(O)Cc1sc(-c2ccccc2Cl)nc1-c1ccccc1,-6.2*,i,i,i,i,i,i,i,i,i,i,
COc1ccc(COc2cc(-c3cccc(OC)c3)nc3ccc(N)cc23)cc1,-8.3*,i,i,i,i,nt,nt,nt,nt,i,i,TRPC4 spec 2=i;TRPC4 spec=-9.5%*;HEK293 MPD ctr 2-1=i;HEK293 MPD ctr-1=i
CC(C)(C)c1ccc(OCCCCCCN2CCNCC2)cc1,-7.7*,i,i,i,i,nt,nt,nt,nt,61%*,i,TRPC4 spec 2=52%*;TRPC4 spec=-0.1%*;HEK293 MPD ctr 2-1=i;HEK293 MPD ctr-1=2.7%*
O=C(CN(C(=O)c1csnn1)c1cccc(C(F)(F)F)c1)NC1CCCC1,i,i,i,i,i,nt,nt,nt,nt,nt,nt,
CC(C)COc1ccc(C(=O)OC2CC(C)(C)OCC2CN(C)C)cc1 (configuration not stated),i,14*,i,i,i,300%*,i,46%*,42%*,i,136%*,
Cc1ccccc1OCCCCCCN1CCNCC1,-8.2*,i,10*,i,i,nt,nt,nt,nt,i,i,TRPC4 spec 2=54%*;TRPC4 spec=1.8%*;HEK293 MPD ctr 2-1=i;HEK293 MPD ctr-1=4.1%*
CCN1CCN(c2nc3c(C)cccn3c(=O)c2/C=C(\C#N)C(=O)NCCOC)CC1,-5.5*,i,i,i,i,-278%*,i,-52%*,i,i,i,
CN(Cc1c(F)cccc1Cl)C(=O)CNC(=O)c1sc2ccccc2c1Cl,i,i,i,i,i,nt,nt,nt,nt,nt,nt,
O=[N+]([O-])c1cccc(OCCN2CCC(Cc3ccccc3)CC2)c1,-8.4*,i,i,i,i,nt,nt,nt,nt,61%*,i,TRPC4 spec 2=33%*;TRPC4 spec=i;HEK293 MPD ctr 2-1=i;HEK293 MPD ctr-1=i
N=c1c(C(=O)NCC2CCCO2)cc2c(=O)n3ccccc3nc2n1Cc1ccco1 (configuration not stated),-5.3*,i,i,i,i,i,76%*,13%*,i,i,i,
Cc1cc(/C=N/NC(=O)c2ccc(O)cc2)c(C)n1CC(C)C,i,i,i,i,i,nt,nt,nt,nt,nt,nt,
OCCNCCSc1nc(C2CCCCC2)n(-c2ccccc2Cl)n1,i,i,i,i,i,nt,nt,nt,nt,nt,nt,
COc1cc(NC(=O)Cc2cccs2)cc(OC)c1,i,i,i,i,i,nt,nt,nt,nt,nt,nt,
CN1c2cccc3cccc(c23)N(C)C1(C)C,i,i,i,i,i,nt,nt,nt,nt,nt,nt,
Cc1cc2cc(C)c(NCCNC(=O)c3ccccc3F)nc2cc1C,-5.9*,i,i,i,i,i,i,i,46%*,i,i,
CC(C)(C)c1ccc(C(=O)NCCCNC(=O)c2ccccn2)cc1,i,i,i,i,i,nt,nt,nt,nt,nt,nt,
CCOC(=O)N1CCN(S(=O)(=O)c2ccc(C(=O)NNc3nc4c(C)cccc4s3)cc2)CC1,i,i,i,i,i,nt,nt,nt,nt,nt,nt,
O=c1oc2ccccc2c(Nc2ccccc2)c1CN1CCCCC1,i,i,i,i,-7*,nt,nt,nt,nt,nt,nt,
CNC(=O)N(O)C1N(/N=C/c2ccc(C)cc2)C(=S)SC1(C)C (configuration not stated),i,i,i,i,i,nt,nt,nt,nt,nt,nt,
Cc1ccc(OCCCCCCN2CCNCC2)cc1,-6.7*,i,i,i,i,nt,nt,nt,nt,i,i,TRPC4 spec 2=48%*;TRPC4 spec=0.1%*;HEK293 MPD ctr 2-1=i;HEK293 MPD ctr-1=7.4%*
Cc1cccc(N2CCN(C(=O)Cc3ccccc3[N+](=O)[O-])CC2)c1C,i,i,i,i,i,nt,nt,nt,nt,nt,nt,
COc1cc2c(cc1OC)C(C)N(C(=O)[C@@H](NC(=O)c1ccccc1)C(C)C)CC2 (some centres not stated),i,i,i,i,i,nt,nt,nt,nt,nt,nt,
CN(Cc1cccc(Cl)c1)C(=O)C1CCN(C(=O)Nc2ccccc2)CC1,i,i,i,i,i,nt,nt,nt,nt,nt,nt,
COc1ccccc1-c1cc(C(=O)N/N=C\c2cn(C)nc2C)c2ccccc2n1,-5.9*,i,i,i,i,i,i,i,i,44%*,nt,
O=C(Nc1ccc2c(c1)OCCO2)c1ccc(NC(=O)C2CCCO2)cc1 (configuration not stated),-5.2*,i,i,i,i,i,i,i,i,i,i,
